Tests used:
[1] = target: Opioid receptors; delta & kappa (Homo sapiens) (UniProt P41145+P41143); experiment: Selectivity ratio of kappa opioid receptor to that of delta opioid receptor in guinea pig brain membranes; assay type: cell membranes; settings: Cavia porcellus; target entry is the homologue from another species
[2] = target: T1, Kappa-type opioid receptor (Cavia porcellus, UniProt P41144); experiment: Binding affinity towards guinea pig Opioid receptor kappa 1 using radioligand [3H]U-69593
Outline: (§1)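 Competitive displacement binding on guinea pig brain membranes. Each receptor was labelled with its own tritiated radioligand: [³H]DAMGO (μ agonist) for μ, [³H]naltrindole (δ antagonist) for δ, and [³H]U69593 (κ agonist) for κ. The method follows an earlier protocol.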

[3] = target: Opioid receptors; mu & kappa (Homo sapiens) (UniProt P41145+P35372); experiment: Selectivity ratio of kappa opioid receptor to that of mu opioid receptor in guinea pig brain membranes; assay type: cell membranes; settings: Cavia porcellus; target entry is the homologue from another species
Mu-type opioid receptor = Mu-type opioid receptor (Cavia porcellus, UniProt P97266); experiment: Binding affinity towards Opioid receptor mu 1 in guinea pig brain membranes using [3H]DAMGO as radioligand; assay type: cell membranes, Membrane; outline: as §1
[4] = target: T1, Kappa-type opioid receptor; experiment: Binding affinity towards Opioid receptor kappa 1 in guinea pig brain membranes using [3H]U-69593 as radioligand; assay type: cell membranes, Membrane; outline: as §1
[5] = Binding affinity towards Opioid receptor delta 1 in guinea pig brain membranes using [3H]naltrindole as radioligand

T1 sequence (P41144 whole entry): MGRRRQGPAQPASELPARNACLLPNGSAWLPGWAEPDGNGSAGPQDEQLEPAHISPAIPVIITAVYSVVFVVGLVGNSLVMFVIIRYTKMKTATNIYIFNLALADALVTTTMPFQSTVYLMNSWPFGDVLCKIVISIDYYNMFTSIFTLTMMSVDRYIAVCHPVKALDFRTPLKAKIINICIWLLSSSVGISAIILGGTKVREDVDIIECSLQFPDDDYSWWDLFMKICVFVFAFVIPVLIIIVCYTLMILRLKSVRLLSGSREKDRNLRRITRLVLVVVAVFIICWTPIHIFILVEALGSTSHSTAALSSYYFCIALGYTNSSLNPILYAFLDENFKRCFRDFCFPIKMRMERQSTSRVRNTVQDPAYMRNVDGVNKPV
Opioid receptors; delta & kappa (Homo sapiens), sequence (P41143 whole entry, looked up): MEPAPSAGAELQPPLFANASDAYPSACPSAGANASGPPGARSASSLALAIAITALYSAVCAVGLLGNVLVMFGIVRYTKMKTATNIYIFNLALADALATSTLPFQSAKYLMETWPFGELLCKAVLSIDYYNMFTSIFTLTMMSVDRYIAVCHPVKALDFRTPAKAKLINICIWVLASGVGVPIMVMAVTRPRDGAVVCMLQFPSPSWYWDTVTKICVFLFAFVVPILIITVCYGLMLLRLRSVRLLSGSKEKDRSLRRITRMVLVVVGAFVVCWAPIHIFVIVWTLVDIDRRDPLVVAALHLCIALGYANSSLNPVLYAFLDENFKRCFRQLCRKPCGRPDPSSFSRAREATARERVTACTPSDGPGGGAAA
Opioid receptors; delta & kappa (Homo sapiens), sequence (P41145 whole entry, looked up): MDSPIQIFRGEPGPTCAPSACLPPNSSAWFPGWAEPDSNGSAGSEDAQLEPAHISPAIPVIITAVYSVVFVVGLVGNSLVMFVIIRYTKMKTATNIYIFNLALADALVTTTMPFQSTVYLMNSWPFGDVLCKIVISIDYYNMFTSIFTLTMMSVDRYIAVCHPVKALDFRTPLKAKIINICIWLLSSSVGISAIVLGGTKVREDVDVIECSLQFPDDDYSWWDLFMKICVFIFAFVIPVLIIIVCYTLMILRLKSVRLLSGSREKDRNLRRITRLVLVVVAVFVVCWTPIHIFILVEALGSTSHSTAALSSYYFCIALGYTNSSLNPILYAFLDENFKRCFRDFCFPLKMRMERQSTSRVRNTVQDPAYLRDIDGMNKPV
Opioid receptors; mu & kappa (Homo sapiens), sequence (P35372 whole entry, looked up): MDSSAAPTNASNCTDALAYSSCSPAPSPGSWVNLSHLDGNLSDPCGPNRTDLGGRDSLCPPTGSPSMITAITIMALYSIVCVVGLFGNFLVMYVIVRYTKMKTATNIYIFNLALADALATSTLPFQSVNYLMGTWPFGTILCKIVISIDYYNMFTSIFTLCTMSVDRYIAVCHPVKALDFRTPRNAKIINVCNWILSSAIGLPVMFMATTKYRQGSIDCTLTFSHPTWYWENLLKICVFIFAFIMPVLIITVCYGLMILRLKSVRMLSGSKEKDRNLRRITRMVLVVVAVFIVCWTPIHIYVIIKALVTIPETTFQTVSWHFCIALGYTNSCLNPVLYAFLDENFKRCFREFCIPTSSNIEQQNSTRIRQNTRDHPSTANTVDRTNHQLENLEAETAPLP
Opioid receptors; mu & kappa (Homo sapiens), sequence (P41145 whole entry, looked up): as the sequence (P41145 whole entry, looked up) above
Mu-type opioid receptor, sequence (P97266 whole entry): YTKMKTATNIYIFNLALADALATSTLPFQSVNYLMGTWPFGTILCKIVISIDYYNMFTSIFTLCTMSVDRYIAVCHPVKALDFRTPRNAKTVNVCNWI

Oc1ccc2c(c1)C[C@@H]1[C@@H]3CCCC[C@]23CCN1CCC(F)(F)F
Selectivity [1]: 21
Ki [2]: 1.3 nM
Selectivity [3]: 2
Ki (Mu-type opioid receptor): 2.3 nM

O=C(CCN1CC[C@]23CCCC[C@H]2[C@H]1Cc1cc(O)ccc13)c1cccs1
Selectivity [1]: 2
Ki [2]: 4.5 nM
Selectivity [3]: 0.06
Ki (Mu-type opioid receptor): 0.27 nM

CC(C)CN1CC[C@]23CCCC[C@H]2[C@H]1Cc1cc(O)ccc13
Selectivity [1]: 35
Ki [4]: 0.16 nM
Selectivity [3]: 3
Ki (Mu-type opioid receptor): 0.54 nM

CN1CC[C@]23CCCC[C@H]2[C@H]1Cc1ccc(O)cc13 [LEVORPHANOL]
Selectivity [1]: 2
Ki [5]: 4.2 nM
Selectivity [3]: 0.09

O=C(CCN1CC[C@]23CCCC[C@H]2[C@H]1Cc1cc(O)ccc13)c1ccco1
Selectivity [1]: 5
Ki [2]: 7.9 nM
Selectivity [3]: 0.035
Ki (Mu-type opioid receptor): 0.28 nM

Oc1ccc2c(c1)C[C@@H]1[C@@H]3CCCC[C@]23CCN1CCC(O)c1ccco1 (some centres undefined)
Selectivity [1]: 2
Ki [2]: 12 nM
Selectivity [3]: 0.35
Ki (Mu-type opioid receptor): 4.2 nM

Oc1ccc2c(c1)C[C@@H]1[C@@H]3CCCC[C@]23CCN1CCC(O)c1ccccc1 (some centres undefined)
Selectivity [1]: 2
Ki [2]: 57 nM
Selectivity [3]: 0.4
Ki (Mu-type opioid receptor): 21 nM

N#CCCCN1CC[C@]23CCCC[C@H]2[C@H]1Cc1cc(O)ccc13
Selectivity [1]: 8
Ki [2]: 0.38 nM
Selectivity [3]: 0.42
Ki (Mu-type opioid receptor): 0.16 nM

Oc1ccc2c(c1)[C@@]13CCCC[C@H]1[C@@H](C2)N(CC1CCC1)CC3 [BUTORPHAN]
Selectivity [1]: 18
Ki [5]: 1.3 nM
Ki [4]: 0.07 nM
Selectivity [3]: 2

Oc1ccc2c(c1)C[C@@H]1[C@@H]3CCCC[C@]23CCN1CCOc1ccccc1
Selectivity [1]: 2
Ki [2]: 15 nM
Selectivity [3]: 0.06
Ki (Mu-type opioid receptor): 0.92 nM

Oc1ccc2c(c1)C[C@@H]1[C@@H]3CCCC[C@]23CCN1CCc1ccccc1
Selectivity [1]: 2
Ki [2]: 1.3 nM
Selectivity [3]: 0.092
Ki (Mu-type opioid receptor): 0.12 nM

Oc1ccc2c(c1)C[C@@H]1[C@@H]3CCCC[C@]23CCN1CCCF
Selectivity [1]: 10
Ki [4]: 0.083 nM
Selectivity [3]: 2
Ki (Mu-type opioid receptor): 0.18 nM

Oc1ccc2c(c1)C[C@@H]1[C@@H]3CCCCC23CCN1CC1CCCCC1
Selectivity [1]: 46
Ki [4]: 1.5 nM
Selectivity [3]: 12
Ki (Mu-type opioid receptor): 18 nM

Oc1ccc2c(c1)C[C@@H]1[C@@H]3CCCCC23CCN1Cc1cccs1
Selectivity [1]: 160
Ki [2]: 0.32 nM
Selectivity [3]: 5
Ki (Mu-type opioid receptor): 1.5 nM

Oc1ccc2c(c1)[C@@]13CCCC[C@H]1[C@@H](C2)N(CC1CC1)CC3 [CYCLORPHAN]
Ki [5]: 0.22 nM

Oc1ccc2c(c1)C[C@@H]1[C@@H]3CCCC[C@]23CCN1Cc1ccccc1
Selectivity [1]: 220
Ki [2]: 1.9 nM
Selectivity [3]: 11
Ki (Mu-type opioid receptor): 20 nM

Oc1ccc2c(c1)C[C@@H]1[C@@H]3CCCCC23CCN1CC1CCCC1
Selectivity [1]: 33
Ki [4]: 0.21 nM
Selectivity [3]: 5
Ki (Mu-type opioid receptor): 0.96 nM

CCOCCN1CC[C@]23CCCC[C@H]2[C@H]1Cc1cc(O)ccc13
Selectivity [1]: 16
Ki [4]: 0.33 nM
Selectivity [3]: 0.8
Ki (Mu-type opioid receptor): 0.26 nM

C=CCN1CC[C@]23CCCC[C@H]2[C@H]1Cc1cc(O)ccc13
Selectivity [1]: 26
Ki [2]: 0.16 nM
Selectivity [3]: 2
Ki (Mu-type opioid receptor): 0.34 nM

O=C(CCN1CC[C@]23CCCC[C@H]2[C@H]1Cc1cc(O)ccc13)c1ccccc1
Selectivity [1]: 2
Ki [2]: 9.9 nM
Selectivity [3]: 0.04
Ki (Mu-type opioid receptor): 0.43 nM

Oc1ccc2c(c1)C[C@@H]1[C@@H]3CCCC[C@]23CCN1CC=CI
Selectivity [1]: 51
Ki [2]: 0.65 nM
Selectivity [3]: 0.6
Ki (Mu-type opioid receptor): 0.42 nM

C#CCN1CC[C@]23CCCC[C@H]2[C@H]1Cc1ccc(O)cc13
Selectivity [1]: 210
Ki [2]: 0.003 nM
Selectivity [3]: 1
Ki (Mu-type opioid receptor): 0.0032 nM

Oc1ccc2c(c1)C[C@@H]1[C@@H]3CCCC[C@]23CCN1Cc1ccco1
Selectivity [1]: 65
Ki [2]: 0.13 nM
Selectivity [3]: 4
Ki (Mu-type opioid receptor): 0.54 nM

Oc1ccc2c(c1)C[C@@H]1[C@@H]3CCCC[C@]23CCN1CCC(O)c1cccs1 (some centres undefined)
Selectivity [1]: 4
Ki [2]: 25 nM
Selectivity [3]: 0.2
Ki (Mu-type opioid receptor): 4.1 nM

N#CCCN1CC[C@]23CCCC[C@H]2[C@H]1Cc1cc(O)ccc13
Selectivity [1]: 11
Ki [2]: 0.23 nM
Selectivity [3]: 1.4
Ki (Mu-type opioid receptor): 0.33 nM

COCCN1CC[C@]23CCCC[C@H]2[C@H]1Cc1cc(O)ccc13
Selectivity [1]: 6
Ki [2]: 0.094 nM
Selectivity [3]: 1
Ki (Mu-type opioid receptor): 0.11 nM

Oc1ccc2c(c1)C[C@@H]1[C@@H]3CCCC[C@]23CCN1C/C=C/I
Selectivity [1]: 730
Ki [2]: 0.037 nM
Selectivity [3]: 0.13
Ki (Mu-type opioid receptor): 0.0048 nM

Source: ChEMBL document CHEMBL1134817, “Mixed kappa agonists and mu agonists/antagonists as potential pharmacotherapeutics for cocaine abuse: synthesis and opioid receptor binding affinity of N-substituted derivatives of morphinan” (Bioorg Med Chem Lett, 2001)
